Results reported in ChEMBL document CHEMBL1800073, “Inhibition of 1-deoxy-D-xylulose-5-phosphate reductoisomerase by lipophilic phosphonates: SAR, QSAR, and crystallographic studies” (J Med Chem, 2011).
Active and inactive are the calls of the source. The rule behind the calls is not given here.

Key:
[1] = Inhibition of Escherichia coli recombinant DXR using DXP as substrate and MgCl2 as cofactor preincubated for 10 mins
Procedure, shortened: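 Purified enzyme at 10 nM in 50 mM HEPES pH 7.5 with 2 mM MgCl2, 50 µM NADPH and 25 µg/mL BSA. Inhibitor was preincubated with the enzyme for 10 min at 30 °C, then 100 µM DXP was added. IC50 came from dose-response fits of initial velocities, at least three experiments.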

[2] = molecular target: T1, 1-deoxy-D-xylulose 5-phosphate reductoisomerase (Mycobacterium tuberculosis, UniProt P9WNS1); experiment: Inhibition of Mycobacterium tuberculosis recombinant DXR expressed in Escherichia coli BL21 (DE3) using DXP as substrate and MgCl2 as cofactor preincubated for 10 mins
T1 sequence (P9WNS1 whole entry): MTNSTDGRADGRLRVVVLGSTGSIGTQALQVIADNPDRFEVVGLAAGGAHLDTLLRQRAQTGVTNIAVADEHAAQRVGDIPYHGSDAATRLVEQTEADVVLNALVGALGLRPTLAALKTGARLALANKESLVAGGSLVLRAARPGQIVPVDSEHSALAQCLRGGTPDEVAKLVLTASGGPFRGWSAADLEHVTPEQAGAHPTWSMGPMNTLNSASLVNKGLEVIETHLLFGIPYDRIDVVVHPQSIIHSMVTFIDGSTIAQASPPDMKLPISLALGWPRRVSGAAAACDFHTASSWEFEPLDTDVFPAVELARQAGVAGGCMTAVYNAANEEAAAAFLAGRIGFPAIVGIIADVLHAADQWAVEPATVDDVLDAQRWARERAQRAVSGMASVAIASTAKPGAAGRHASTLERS
Procedure, shortened: (§1)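 Assay used 50 nM enzyme in 50 mM HEPES pH 7.6 with 4 mM MgCl2, 50 µM NADPH and 25 µg/mL BSA, plus 100 µM DXP added after a 10 min, 30 °C preincubation. IC50 came from initial velocities, at least three experiments.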

Escherichia coli = experiment: Inhibition of Escherichia coli recombinant DXR using DXP as substrate and MgCl2 as cofactor at 100 uM preincubated for 10 mins
Procedure, shortened: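 Purified recombinant EcDXR (10 nM) with 2 mM MgCl2, 50 µM NADPH, 50 mM HEPES pH 7.5, 25 µg/mL BSA. Inhibitor pre-incubated with enzyme 10 min at 30 °C; reaction started with 100 µM DXP; NADPH consumption followed at 340 nm.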

[3] = molecular target: T2, 1-deoxy-D-xylulose 5-phosphate reductoisomerase (Mycobacterium tuberculosis) (UniProt P9WNS1); experiment: Inhibition of Mycobacterium tuberculosis recombinant DXR expressed in Escherichia coli BL21 (DE3) using DXP as substrate and MgCl2 as cofactor at 100 uM preincubated for 10 mins; procedure, shortened: as §1
T2 sequence (whole entry): T1 sequence (P9WNS1 whole entry)

[4] = Inhibition of DXR

Row | SMILES | Ki [1] [µM] | pKi [1] | Ki [2] [µM] | inhibition (Escherichia coli) | inhibition [3] | IC50 [4] [µM]
1 | O=P(O)(O)Cc1ccncn1 | 3.5 | 5.46 | 12.4 |  |  | 
2 | O=P(O)(O)Cc1ccc(-c2ccccc2)cn1 | 0.42 | 6.38 | 3.2 |  |  | 
3 | O=C(O)Cc1ccncc1 |  | 3.52 |  | inactive | inactive | 
4 | O=P(O)(O)Cc1ccccc1 [BENZYLPHOSPHONIC ACID] |  | 3.52 |  | inactive | inactive | 
5 | O=P(O)(O)c1ccccn1 |  | 3.52 |  | inactive | inactive | 
6 | O=P(O)(O)Cc1cccnc1 | 5 | 5.3 |  |  | inactive | 
7 | O=P(O)(O)C(Nc1ccc(Cl)cn1)P(=O)(O)O | 15.3 |  |  |  | inactive | 7
8 | O=P(O)(O)CCCc1ccccn1 | 9.5 | 5.02 |  |  | inactive | 
9 | O=P(O)(O)Cc1cccc(-c2ccccc2)n1 | 3.5 | 5.46 |  |  | inactive | 
10 | O=P(O)(O)C(Nc1nccc2ccccc12)P(=O)(O)O | 6.3 |  |  |  |  | 4
11 | O=P(O)(O)Cc1cccc(O)c1O |  | 3.52 |  | inactive | inactive | 
12 | O=C(O)c1ccc(-c2ccccc2)cn1 |  | < 3.52 |  | inactive | inactive | 
13 | O=P(O)(O)Cc1cc(Br)ccn1 | 3.5 | 5.46 | 32.7 |  |  | 
14 | O=C(O)Cc1ccccn1 |  | 3.52 |  | inactive | inactive | 
15 | O=P(O)(O)Cc1ccc(Cl)c(Cl)c1 |  | 3.52 |  | inactive | inactive | 
16 | O=P(O)(O)c1ccccc1 [PHENYLPHOSPHONIC ACID] |  | 3.52 |  | inactive | inactive | 
17 | Cc1ccc(-c2ccc(CP(=O)(O)O)nc2)cc1 | 3.9 | 5.41 |  |  | inactive | 
18 | O=P(O)(O)Cc1ccncc1 | 3.5 | 5.46 | 6.8 |  |  | 
19 | O=P(O)(O)Cc1cc(-c2ccccc2)ccn1 | 1.1 | 5.96 | 6.9 |  |  | 
20 | O=S(=O)(O)Cc1ccc(-c2ccccc2)cn1 |  | < 3.52 |  | inactive | inactive | 
21 | O=P(O)(O)Cc1cccc(Br)n1 | 3.6 | 5.46 |  |  | inactive | 
22 | O=P(O)(O)Cc1cc(-c2ccc(F)cc2)ccn1 | 3.5 | 5.46 |  |  | inactive | 
23 | O=C(O)Cc1ccc(-c2ccccc2)cn1 |  | < 3.52 |  | inactive | inactive | 
24 | O=C(O)c1ccccn1 [2-PICOLINIC ACID] |  | 3.52 |  | inactive | inactive | 

Row | SMILES | Ki [1] [µM] | pKi [1] | Ki [2] [µM] | inhibition (Escherichia coli) | inhibition [3] | IC50 [4] [µM]
25 | O=c1ccc(CP(=O)(O)O)cn1O |  | 3.52 |  | inactive | inactive | 
26 | O=P(O)(O)Cc1ccc(O)cn1 | 0.7 | 6.15 | 17.3 |  |  | 
27 | O=c1cccc(CCP(=O)(O)O)[nH]1 |  | 3.52 |  | inactive | inactive | 
28 | O=C(NO)c1ccccn1 |  | < 3.52 |  | inactive | inactive | 
29 | O=C(Cc1ccc(-c2ccccc2)cn1)NO |  | < 3.52 |  | inactive | inactive | 
30 | O=c1ccc(-c2ccccc2)cn1O [1-HYDROXY-5-PHENYLPYRIDIN-2(1H)-ONE] | 0.7 |  | 21.8 |  |  | 
31 | CC(=O)N(O)CCCP(=O)(O)O [FR-900098] | 0.019 | 7.72 | 0.13 |  |  | 
32 | O=P(O)(O)Cc1ccc(Br)cn1 | 6.7 | 5.17 | 45.2 |  |  | 
33 | O=P(O)(O)CCc1ccccc1 |  | 3.52 |  | inactive | inactive | 
34 | O=P(O)(O)CCc1ccccn1 | 18.6 | 4.73 |  |  | inactive | 
35 | O=P(O)(O)Cc1cnccn1 | 11.2 | 4.95 |  |  | inactive | 
36 | O=P(O)(O)CCc1ccccc1O |  | 3.52 |  | inactive | inactive | 
37 | O=P(O)(O)Cc1ccc(-c2ccc(Cl)cc2)cn1 | 1.6 | 5.8 |  |  | inactive | 
38 | O=CN(O)CCC(c1ccc(Cl)c(Cl)c1)P(=O)(O)O (centres undefined) | 0.058 | 7.24 | 1.2 |  |  | 
39 | CC(=O)N(O)CCC(c1ccc(Cl)c(Cl)c1)P(=O)(O)O (racemic) | 0.036 | 7.44 | 1.5 |  |  | 
40 | O=C(O)Cc1cccnc1 |  | < 3.52 |  | inactive | inactive | 
41 | COc1cccc(-c2ccc(CP(=O)(O)O)nc2)c1 | 3.6 | 5.46 |  |  | inactive | 
42 | O=P(O)(O)Cc1ccc2ccccc2n1 | 7.9 | 5.1 | 6.9 |  |  | 
43 | O=P(O)(O)Cc1ccccn1 [PYRIDIN-2-YLMETHYLPHOSPHONIC ACID] | 2.3 | 5.64 | 1.6 |  |  | 
44 | O=C(Cc1ccccn1)NO |  | 3.52 |  | inactive | inactive | 
45 | O=P(O)(O)Cc1ccc(-c2ccc3ccccc3c2)cn1 | 13.9 | 4.86 |  |  | inactive | 
46 | O=P(O)(O)Cc1ccc(OCc2ccccc2)cn1 |  | 3.52 |  | inactive | inactive | 
47 | O=P(O)(O)Cc1ccc(-c2ccc(F)cc2)cn1 | 1.1 | 5.96 | 50.7 |  |  | 
